Reference: ChEMBL document CHEMBL1153000, “Berbamine derivatives: a novel class of compounds for anti-leukemia activity” (Eur J Med Chem, 2009)
pIC50: −log10 of the molar value. The source made the active and inactive calls. No cut-off for these calls is given here.

Key:
K562 [1] = assay: Cytotoxicity against human imatinib-resistant K562 leukemia cells expressing p210Bcr/Abl and MDR1 at 48 hrs by MTT assay; assay type: functional, cell-based; settings: K562, 48 h
Outline: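 Cells were cultured with 100 µg/ml streptomycin at 37 °C in a humidified 95% air/5% CO2 incubator. Viability was read by MTT after 48 h exposure and counts were taken by hemocytometer. IC50 is the mean of three independent determinations.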

K562 [2] = assay: Inhibition of NF-kappaB translocation from cytoplasm to nucleus in human imatinib-resistant K562 leukemia cells expressing p210Bcr/Ab assessed as disappearance of NF-kappaB p65/relA subunit nuclear level at 0.5 ug/ml after 24 hrs by Western blot analysis
K562 [3] = assay: Inhibition of NF-kappaB translocation from cytoplasm to nucleus in human imatinib-resistant K562 leukemia cells expressing p210Bcr/Ab assessed as disappearance of NF-kappaB p65/relA subunit nuclear level at 0.5 ug/ml after 24 hrs by Western blot analysis; assay type: functional, cell-based
Outline: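 Leukemia cells were exposed for 24 h (berbamine 8 µg/ml; derivatives 0.5 µg/ml). Nuclear levels of NF-κB p65/relA were analysed by immunoblot with lamin as the nuclear loading control, and total p65 was also assessed.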

K562 [4] = assay: Cell cycle arrest in human imatinib-resistant K562 leukemia cells expressing p210Bcr/Ab assessed as accumulation at S phase at 2 ug/ml after 48 hrs by flow cytometry; assay type: functional
Outline: (§1)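 K562-R cells (MDR1-expressing) were treated with 1.0 or 2.0 µg/ml for 48 h, then harvested, PBS-washed, fixed in ice-cold 70% ethanol at 4 °C overnight, and stained with 50 µg/ml propidium iodide. Flow cytometry gave the percentage of cells in G0/G1, S and G2/M, with the sub-G1 fraction scored as apoptotic.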

K562 [5] = assay: Induction of apoptosis in human imatinib-resistant K562 leukemia cells expressing p210Bcr/Abl at 2 ug/ml after 48 hrs by flow cytometry; assay type: functional; outline: as §1
K562 [6] = assay: Cell cycle arrest in human imatinib-resistant K562 cells assessed as accumulation at G2/M phase at 2 ug/ml after 48 hrs by flow cytometry; assay type: functional; outline: as §1
K562 [7] = assay: Cell cycle arrest in human imatinib-resistant K562 leukemia cells expressing p210Bcr/Ab assessed as accumulation at S phase at 1 ug/ml after 48 hrs by flow cytometry; assay type: functional; outline: as §1
K562 [8] = assay: Induction of apoptosis in human imatinib-resistant K562 cells expressing p210Bcr/Abl at 1 ug/ml after 48 hrs by flow cytometry; assay type: functional; outline: as §1
K562 [9] = assay: Cell cycle arrest in human imatinib-resistant K562 leukemia cells expressing p210Bcr/Ab assessed as accumulation at G0/G1 phase at 1 ug/ml after 48 hrs by flow cytometry; assay type: functional; outline: as §1
K562 [10] = assay: Cell cycle arrest in human imatinib-resistant K562 leukemia cells expressing p210Bcr/Ab assessed as accumulation at G0/G1 phase at 2 ug/ml after 48 hrs by flow cytometry; assay type: functional; outline: as §1
K562 [11] = assay: Cell cycle arrest in human imatinib-resistant K562 leukemia cells expressing p210Bcr/Ab assessed as accumulation at G2/M phase at 1 ug/ml after 48 hrs by flow cytometry; assay type: functional; outline: as §1

Compound	pIC50 (K562 [1])	further results
COc1ccc(C(=O)Oc2ccc3cc2Oc2ccc(cc2)C[C@H]2c4cc(c(OC)cc4CCN2C)Oc2c(OC)c(OC)cc4c2[C@@H](C3)N(C)CC4)cc1	6.26	inhibition (K562 [2]): Active; inhibition (K562 [3]): Active
COc1cc2c3cc1Oc1c(OC)c(OC)cc4c1[C@@H](Cc1ccc(OC(=O)c5ccccc5C)c(c1)Oc1ccc(cc1)C[C@@H]3N(C)CC2)N(C)CC4	6.16	Activity (K562 [4]): 22.89%; inhibition (K562 [2]): Active; inhibition (K562 [3]): Active; Activity (K562 [5]): 51.91%; Activity (K562 [6]): 6.01%; Activity (K562 [7]): 29.28%; Activity (K562 [8]): 31.71%; Activity (K562 [9]): 32.37%; Activity (K562 [10]): 20.04%; Activity (K562 [11]): 7.3%
COc1cc2c3cc1Oc1c(OC)c(OC)cc4c1[C@@H](Cc1ccc(OC(=O)Cc5ccccc5)c(c1)Oc1ccc(cc1)C[C@@H]3N(C)CC2)N(C)CC4	5.65	
COc1cc2c3cc1Oc1c(OC)c(OC)cc4c1[C@@H](Cc1ccc(OC(=O)c5cc6ccccc6[nH]5)c(c1)Oc1ccc(cc1)C[C@@H]3N(C)CC2)N(C)CC4	6.34	
COc1cc2c3cc1Oc1c(OC)c(OC)cc4c1[C@@H](Cc1ccc(OCc5ccc([N+](=O)[O-])cc5)c(c1)Oc1ccc(cc1)C[C@@H]3N(C)CC2)N(C)CC4	6.44	
COc1cc2c3cc1Oc1c(OC)c(OC)cc4c1[C@@H](Cc1ccc(OCc5ccccc5)c(c1)Oc1ccc(cc1)C[C@@H]3N(C)CC2)N(C)CC4	6.10	
COc1cc2c3cc1Oc1c(OC)c(OC)cc4c1[C@@H](Cc1ccc(OCCCBr)c(c1)Oc1ccc(cc1)C[C@@H]3N(C)CC2)N(C)CC4	5.78	
COc1cc2c3cc1Oc1c(OC)c(OC)cc4c1[C@@H](Cc1ccc(OS(=O)(=O)c5ccccc5)c(c1)Oc1ccc(cc1)C[C@@H]3N(C)CC2)N(C)CC4	5.70	
COc1cc2c3cc1Oc1c(OC)c(OC)cc4c1[C@@H](Cc1ccc(OCc5cc(OC)c(OC)c(OC)c5)c(c1)Oc1ccc(cc1)C[C@@H]3N(C)CC2)N(C)CC4	5.82	
COc1cc2c3cc1Oc1c(OC)c(OC)cc4c1[C@@H](Cc1ccc(OS(C)(=O)=O)c(c1)Oc1ccc(cc1)C[C@@H]3N(C)CC2)N(C)CC4	5.32	
COc1cc2c3cc1Oc1c(OC)c(OC)cc4c1[C@@H](Cc1ccc(OCc5ccc(Br)cc5)c(c1)Oc1ccc(cc1)C[C@@H]3N(C)CC2)N(C)CC4	6.15	
COc1cc2c3cc1Oc1c(OC)c(OC)cc4c1[C@@H](Cc1ccc(OC(=O)c5cccc(CCl)c5)c(c1)Oc1ccc(cc1)C[C@@H]3N(C)CC2)N(C)CC4	6.30	
C=C(C)C(=O)Oc1ccc2cc1Oc1ccc(cc1)C[C@H]1c3cc(c(OC)cc3CCN1C)Oc1c(OC)c(OC)cc3c1[C@@H](C2)N(C)CC3	5.42	
COc1cc2c3cc1Oc1c(OC)c(OC)cc4c1[C@@H](Cc1ccc(OC(=O)CCl)c(c1)Oc1ccc(cc1)C[C@@H]3N(C)CC2)N(C)CC4	5.57	
COc1cc2c3cc1Oc1c(OC)c(OC)cc4c1[C@@H](Cc1ccc(OC(=O)Cc5cc(F)c(F)cc5F)c(c1)Oc1ccc(cc1)C[C@@H]3N(C)CC2)N(C)CC4	5.52	
COc1cc2c3cc1Oc1c(OC)c(OC)cc4c1[C@@H](Cc1ccc(OC(=O)c5ccccc5)c(c1)Oc1ccc(cc1)C[C@@H]3N(C)CC2)N(C)CC4	5.67	

Compound	pIC50 (K562 [1])	further results
COc1cc2c3cc1Oc1c(OC)c(OC)cc4c1[C@@H](Cc1ccc(OC(=O)c5ccccc5Br)c(c1)Oc1ccc(cc1)C[C@@H]3N(C)CC2)N(C)CC4	6.11	
COc1cc2c3cc1Oc1c(OC)c(OC)cc4c1[C@@H](Cc1ccc(OC(=O)C(C)(C)C)c(c1)Oc1ccc(cc1)C[C@@H]3N(C)CC2)N(C)CC4	6.00	
COc1cc2c3cc1Oc1c(OC)c(OC)cc4c1[C@@H](Cc1ccc(OC(=O)c5ccc(Cl)cc5)c(c1)Oc1ccc(cc1)C[C@@H]3N(C)CC2)N(C)CC4	6.01	inhibition (K562 [2]): Active; inhibition (K562 [3]): Active
CCOc1ccc2cc1Oc1ccc(cc1)C[C@H]1c3cc(c(OC)cc3CCN1C)Oc1c(OC)c(OC)cc3c1[C@@H](C2)N(C)CC3	5.50	
COc1cc2c3cc1Oc1c(OC)c(OC)cc4c1[C@@H](Cc1ccc(OC(=O)c5ccc([N+](=O)[O-])cc5)c(c1)Oc1ccc(cc1)C[C@@H]3N(C)CC2)N(C)CC4 [E6 BERBAMINE]	5.67	
COc1cc2c3cc1Oc1c(OC)c(OC)cc4c1[C@@H](Cc1ccc(OC(=O)c5cccc(C(F)(F)F)c5)c(c1)Oc1ccc(cc1)C[C@@H]3N(C)CC2)N(C)CC4	6.05	
COc1cc2c3cc1Oc1c(OC)c(OC)cc4c1[C@@H](Cc1ccc(OC(=O)c5ccc(Br)cc5)c(c1)Oc1ccc(cc1)C[C@@H]3N(C)CC2)N(C)CC4	6.40	
COc1cc2c3cc1Oc1c(OC)c(OC)cc4c1[C@@H](Cc1ccc(OC(=O)c5ccco5)c(c1)Oc1ccc(cc1)C[C@@H]3N(C)CC2)N(C)CC4	5.56	
COc1cc2c3cc1Oc1c(OC)c(OC)cc4c1[C@@H](Cc1ccc(O)c(c1)Oc1ccc(cc1)C[C@@H]3N(C)CC2)N(C)CC4 [BERBAMINE]	5.05	inhibition (K562 [2]): Active; inhibition (K562 [3]): Active
COc1cc2c3cc1Oc1c(OC)c(OC)cc4c1[C@@H](Cc1ccc(OC(=O)c5cc([N+](=O)[O-])cc([N+](=O)[O-])c5)c(c1)Oc1ccc(cc1)C[C@@H]3N(C)CC2)N(C)CC4	5.43	
COc1cc2c3cc1Oc1c(OC)c(OC)cc4c1[C@@H](Cc1ccc(OCc5ccc(Cl)nc5)c(c1)Oc1ccc(cc1)C[C@@H]3N(C)CC2)N(C)CC4	6.40	
COc1cc2c3cc1Oc1c(OC)c(OC)cc4c1[C@@H](Cc1ccc(OC(=O)c5cccc(F)c5)c(c1)Oc1ccc(cc1)C[C@@H]3N(C)CC2)N(C)CC4	5.71	
COc1cc2c3cc1Oc1c(OC)c(OC)cc4c1[C@@H](Cc1ccc(OC(=O)c5ccccc5Cl)c(c1)Oc1ccc(cc1)C[C@@H]3N(C)CC2)N(C)CC4	6.22	
CCOCCCCOc1ccc2cc1Oc1ccc(cc1)C[C@H]1c3cc(c(OC)cc3CCN1C)Oc1c(OC)c(OC)cc3c1[C@@H](C2)N(C)CC3	5.39	
COc1cc2c3cc1Oc1c(OC)c(OC)cc4c1[C@@H](Cc1ccc(OC(C)=O)c(c1)Oc1ccc(cc1)C[C@@H]3N(C)CC2)N(C)CC4	5.18	
COc1cc2c3cc1Oc1c(OC)c(OC)cc4c1[C@@H](Cc1ccc(OC(=O)c5cc(OC)c(OC)c(OC)c5)c(c1)Oc1ccc(cc1)C[C@@H]3N(C)CC2)N(C)CC4	6.16	inhibition (K562 [2]): Active; inhibition (K562 [3]): Active
